≈ marks a conversion by molar mass, not a printed value.
Key:
Assay type in all cases: functional
Acinetobacter baumannii [1] = experiment: Antimicrobial activity against Acinetobacter baumannii isolate 50 harboring GyrA Ser83-Leu and ParC Ser80-Leu mutation at pH 7.2
In short: (§1)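 Agar dilution MIC on Mueller-Hinton agar. For the acidic condition, HCl was added to bring the agar to pH 5.8 before pouring the antibiotic plates, and the pH was checked after the agar set. The standard condition was pH 7.2. Both drugs' plates were made the same day from fresh medium, and MICs were read at the same time.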

Acinetobacter baumannii [2] = experiment: Antimicrobial activity against Acinetobacter baumannii isolate 56 harboring GyrA Ser83-Leu and ParC Ser80-Leu mutation at pH 5.8
In short: (§2)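 Agar dilution MIC on Mueller-Hinton agar acidified to pH 5.8 with HCl before the antibiotic-containing plates were poured. Agar pH was checked after solidifying. Plates were made the same day from fresh medium. Both fluoroquinolones were tested simultaneously against A. baumannii isolates with characterized gyrA/parC genes. MICs are in μg/ml.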

Acinetobacter baumannii [3] = experiment: Antimicrobial activity against Acinetobacter baumannii isolate 13 at pH 7.2
In short: (§3)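 MIC by agar dilution on Mueller-Hinton agar under standard conditions (pH 7.2), against isolates with characterized gyrA/parC genes. Agar pH was checked after solidifying. Plates for both drugs were prepared the same day from freshly made media, and MICs were determined simultaneously with the pH 5.8 set.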

Acinetobacter baumannii [4] = experiment: Antimicrobial activity against Acinetobacter baumannii isolate 59 harboring GyrA Ser83-Leu and ParC Glu84-Lys mutation at pH 5.8; in short: as §2
Acinetobacter baumannii [5] = experiment: Antimicrobial activity against Acinetobacter baumannii isolate 44 harboring GyrA Ser83-Leu and ParC Glu84-Lys mutation at pH 5.8; in short: as §1
Acinetobacter baumannii [6] = experiment: Antimicrobial activity against Acinetobacter baumannii isolate 55 harboring GyrA Ser83-Leu and ParC Ser80-Leu mutation at pH 5.8; in short: as §1
Acinetobacter baumannii [7] = experiment: Antimicrobial activity against Acinetobacter baumannii isolate 15 at pH 5.8
In short: (§4)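 MIC by agar dilution on Mueller-Hinton agar acidified to pH 5.8 with HCl before antibiotic-containing plates were poured. Agar pH was rechecked once the agar had solidified. Isolates had characterized gyrA/parC genes. Plates for both drugs were made the same day from fresh media, and MICs were read in parallel with the standard-pH set.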

Acinetobacter baumannii [8] = experiment: Antimicrobial activity against Acinetobacter baumannii isolate 60 harboring GyrA Ser83-Leu and ParC Ser80-Leu mutation at pH 7.2
In short: (§5)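 Agar dilution MIC on Mueller-Hinton agar under standard conditions (pH 7.2). Antibiotic-containing plates were made the same day from freshly prepared medium. Agar pH was checked after solidifying. Both fluoroquinolones were tested simultaneously against A. baumannii isolates with characterized gyrA/parC genes. MICs are in μg/ml.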

Acinetobacter baumannii [9] = experiment: Antimicrobial activity against Acinetobacter baumannii isolate 50 harboring GyrA Ser83-Leu and ParC Ser80-Leu mutation at pH 5.8; in short: as §1
Acinetobacter baumannii [10] = experiment: Antimicrobial activity against Acinetobacter baumannii isolate 7 at pH 5.8; in short: as §2
Acinetobacter baumannii [11] = experiment: Antimicrobial activity against Acinetobacter baumannii isolate 33 harboring GyrA Ser83-Leu mutation at pH 7.2; in short: as §1
Acinetobacter baumannii [12] = experiment: Antimicrobial activity against Acinetobacter baumannii isolate 39 harboring GyrA Ser83-Leu mutation at pH 7.2; in short: as §1
Acinetobacter baumannii [13] = experiment: Antimicrobial activity against Acinetobacter baumannii isolate 4 at pH 5.8
In short: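 Agar dilution MIC on Mueller-Hinton agar acidified with HCl before pouring antibiotic plates; agar pH checked after setting. Isolate has characterized gyrA/parC genes. Plates made the same day from fresh medium, and both drugs tested at the same time. Read-out: MIC (μg/ml).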

Acinetobacter baumannii [14] = experiment: Antimicrobial activity against Acinetobacter baumannii isolate 37 harboring GyrA Ser83-Leu mutation at pH 5.8; in short: as §1
Acinetobacter baumannii [15] = experiment: Antimicrobial activity against Acinetobacter baumannii isolate 38 harboring GyrA Ser83-Leu mutation at pH 5.8; in short: as §1
Acinetobacter baumannii [16] = experiment: Antimicrobial activity against Acinetobacter baumannii isolate 29 harboring GyrA Ser83-Leu mutation at pH 5.8; in short: as §4
Acinetobacter baumannii [17] = experiment: Antimicrobial activity against Acinetobacter baumannii isolate 58 harboring GyrA Ser83-Leu and ParC Ser80-Leu mutation at pH 7.2; in short: as §5
Acinetobacter baumannii [18] = experiment: Antimicrobial activity against Acinetobacter baumannii isolate 32 harboring GyrA Ser83-Leu mutation at pH 5.8; in short: as §1
Acinetobacter baumannii [19] = experiment: Antimicrobial activity against Acinetobacter baumannii isolate 65 harboring GyrA Ser83-Leu and ParC Ser80-Leu mutation at pH 7.2; in short: as §5
Acinetobacter baumannii [20] = experiment: Antimicrobial activity against Acinetobacter baumannii isolate 61 harboring GyrA Ser83-Leu and ParC Ser80-Leu mutation at pH 5.8; in short: as §2
Acinetobacter baumannii [21] = experiment: Antimicrobial activity against Acinetobacter baumannii isolate 3 at pH 5.8; in short: as §4
Acinetobacter baumannii [22] = experiment: Antimicrobial activity against Acinetobacter baumannii isolate 27 harboring GyrA Ser83-Leu mutation at pH 5.8; in short: as §4
Acinetobacter baumannii [23] = experiment: Antimicrobial activity against Acinetobacter baumannii isolate 23 harboring GyrA Glu87-Gly mutation at pH 7.2; in short: as §3
Acinetobacter baumannii [24] = experiment: Antimicrobial activity against Acinetobacter baumannii isolate 43 harboring GyrA Ser83-Leu mutation at pH 7.2; in short: as §1
Acinetobacter baumannii [25] = experiment: Antimicrobial activity against Acinetobacter baumannii isolate 49 harboring GyrA Ser83-Leu and ParC Ser80-Leu mutation at pH 5.8; in short: as §1
Acinetobacter baumannii [26] = experiment: Antimicrobial activity against Acinetobacter baumannii isolate 19 harboring GyrA Ser83-Leu mutation at pH 7.2; in short: as §3
Acinetobacter baumannii [27] = experiment: Antimicrobial activity against Acinetobacter baumannii isolate 22 harboring GyrA Ser83-Leu mutation at pH 5.8; in short: as §4
Acinetobacter baumannii [28] = experiment: Antimicrobial activity against Acinetobacter baumannii isolate 24 harboring GyrA Ser83-Leu mutation at pH 5.8; in short: as §4
Acinetobacter baumannii [29] = experiment: Antimicrobial activity against adeB overexpressing Acinetobacter baumannii isolate 67 harboring GyrA Ser83-Leu and ParC Ser80-Leu mutation at pH 5.8; in short: as §2
Acinetobacter baumannii [30] = experiment: Antimicrobial activity against Acinetobacter baumannii isolate 19 harboring GyrA Ser83-Leu mutation at pH 5.8; in short: as §4
Acinetobacter baumannii [31] = experiment: Antimicrobial activity against Acinetobacter baumannii isolate 20 harboring GyrA Ser83-Leu mutation at pH 5.8; in short: as §4
Acinetobacter baumannii [32] = experiment: Antimicrobial activity against Acinetobacter baumannii isolate 53 harboring GyrA Ser83-Leu and ParC Ser80-Leu mutation at pH 5.8; in short: as §1
Acinetobacter baumannii [33] = experiment: Antimicrobial activity against Acinetobacter baumannii isolate 11 at pH 5.8; in short: as §4
Acinetobacter baumannii [34] = experiment: Antimicrobial activity against Acinetobacter baumannii isolate 1 at pH 7.2; in short: as §3
Acinetobacter baumannii [35] = experiment: Antimicrobial activity against Acinetobacter baumannii isolate 46 harboring GyrA Ser83-Leu and ParC Ser80-Leu mutation at pH 5.8; in short: as §1
Acinetobacter baumannii [36] = experiment: Antimicrobial activity against Acinetobacter baumannii isolate 41 harboring GyrA Ser83-Leu mutation at pH 5.8; in short: as §1
Acinetobacter baumannii [37] = experiment: Antimicrobial activity against Acinetobacter baumannii isolate 48 harboring GyrA Ser83-Leu and ParC Ser80-Leu mutation at pH 5.8; in short: as §1
Acinetobacter baumannii [38] = experiment: Antimicrobial activity against Acinetobacter baumannii isolate 21 harboring GyrA Ser83-Leu mutation at pH 5.8; in short: as §4
Acinetobacter baumannii [39] = experiment: Antimicrobial activity against Acinetobacter baumannii isolate 17 at pH 5.8; in short: as §4

SMILES	MIC (Acinetobacter baumannii [1]) [µg/mL]	MIC (Acinetobacter baumannii [2]) [µg/mL]	MIC (Acinetobacter baumannii [3]) [µg/mL]	MIC (Acinetobacter baumannii [4]) [µg/mL]	MIC (Acinetobacter baumannii [5]) [µg/mL]	MIC (Acinetobacter baumannii [6]) [µg/mL]	MIC (Acinetobacter baumannii [7]) [µg/mL]	MIC (Acinetobacter baumannii [8]) [µg/mL]	MIC (Acinetobacter baumannii [9]) [µg/mL]	MIC (Acinetobacter baumannii [10]) [µg/mL]	MIC (Acinetobacter baumannii [11]) [µg/mL]	MIC (Acinetobacter baumannii [12]) [µg/mL]	MIC (Acinetobacter baumannii [13]) [µg/mL]	MIC (Acinetobacter baumannii [14]) [µg/mL]	MIC (Acinetobacter baumannii [15]) [µg/mL]	MIC (Acinetobacter baumannii [16]) [µg/mL]	MIC (Acinetobacter baumannii [17]) [µg/mL]	MIC (Acinetobacter baumannii [18]) [µg/mL]	MIC (Acinetobacter baumannii [19]) [µg/mL]	MIC (Acinetobacter baumannii [20]) [µg/mL]	other results
O=C(O)c1cn(C2CC2)c2cc(N3CCNCC3)c(F)cc2c1=O [CIPROFLOXACIN]	128 (≈ 386 µM)	> 128	0.5 (≈ 1.51 µM)	> 128	> 128	> 128	4 (≈ 12.1 µM)	128 (≈ 386 µM)	> 128	2 (≈ 6.04 µM)	8 (≈ 24.1 µM)	16 (≈ 48.3 µM)	1 (≈ 3.02 µM)	128 (≈ 386 µM)	128 (≈ 386 µM)	32 (≈ 96.6 µM)	128 (≈ 386 µM)	32 (≈ 96.6 µM)	> 128	> 128	MIC (Acinetobacter baumannii [21]): 2 µg/mL (≈ 6.04 µM); MIC (Acinetobacter baumannii [22]): 32 µg/mL (≈ 96.6 µM); MIC (Acinetobacter baumannii [23]): 4 µg/mL (≈ 12.1 µM); MIC (Acinetobacter baumannii [24]): 32 µg/mL (≈ 96.6 µM); MIC (Acinetobacter baumannii [25]): > 128 µg/mL; MIC (Acinetobacter baumannii [26]): 1 µg/mL (≈ 3.02 µM); MIC (Acinetobacter baumannii [27]): 32 µg/mL (≈ 96.6 µM); MIC (Acinetobacter baumannii [28]): 32 µg/mL (≈ 96.6 µM); MIC (Acinetobacter baumannii [29]): > 128 µg/mL; MIC (Acinetobacter baumannii [30]): 4 µg/mL (≈ 12.1 µM); MIC (Acinetobacter baumannii [31]): 4 µg/mL (≈ 12.1 µM); MIC (Acinetobacter baumannii [32]): > 128 µg/mL; MIC (Acinetobacter baumannii [33]): 4 µg/mL (≈ 12.1 µM); MIC (Acinetobacter baumannii [34]): 0.06 µg/mL (≈ 0.181 µM); MIC (Acinetobacter baumannii [35]): > 128 µg/mL; MIC (Acinetobacter baumannii [36]): > 128 µg/mL; MIC (Acinetobacter baumannii [37]): > 128 µg/mL; MIC (Acinetobacter baumannii [38]): 32 µg/mL (≈ 96.6 µM); MIC (Acinetobacter baumannii [39]): 4 µg/mL (≈ 12.1 µM)
N#Cc1c(N2C[C@@H]3NCCO[C@H]3C2)c(F)cc2c(=O)c(C(=O)O)cn(C3CC3)c12 [FINAFLOXACIN]	16 (≈ 40.2 µM)	4 (≈ 10 µM)	1 (≈ 2.51 µM)	8 (≈ 20.1 µM)	4 (≈ 10 µM)	4 (≈ 10 µM)	0.12 (≈ 0.301 µM)	64 (≈ 161 µM)	4 (≈ 10 µM)	0.06 (≈ 0.151 µM)	16 (≈ 40.2 µM)	16 (≈ 40.2 µM)	0.03 (≈ 0.0753 µM)	2 (≈ 5.02 µM)	2 (≈ 5.02 µM)	4 (≈ 10 µM)	64 (≈ 161 µM)	1 (≈ 2.51 µM)	64 (≈ 161 µM)	8 (≈ 20.1 µM)	MIC (Acinetobacter baumannii [21]): 0.06 µg/mL (≈ 0.151 µM); MIC (Acinetobacter baumannii [22]): 1 µg/mL (≈ 2.51 µM); MIC (Acinetobacter baumannii [23]): 8 µg/mL (≈ 20.1 µM); MIC (Acinetobacter baumannii [24]): 16 µg/mL (≈ 40.2 µM); MIC (Acinetobacter baumannii [25]): 2 µg/mL (≈ 5.02 µM); MIC (Acinetobacter baumannii [26]): 0.5 µg/mL (≈ 1.26 µM); MIC (Acinetobacter baumannii [27]): 1 µg/mL (≈ 2.51 µM); MIC (Acinetobacter baumannii [28]): 2 µg/mL (≈ 5.02 µM); MIC (Acinetobacter baumannii [29]): 4 µg/mL (≈ 10 µM); MIC (Acinetobacter baumannii [30]): 0.12 µg/mL (≈ 0.301 µM); MIC (Acinetobacter baumannii [31]): 0.06 µg/mL (≈ 0.151 µM); MIC (Acinetobacter baumannii [32]): 2 µg/mL (≈ 5.02 µM); MIC (Acinetobacter baumannii [33]): 0.06 µg/mL (≈ 0.151 µM); MIC (Acinetobacter baumannii [34]): 0.12 µg/mL (≈ 0.301 µM); MIC (Acinetobacter baumannii [35]): 2 µg/mL (≈ 5.02 µM); MIC (Acinetobacter baumannii [36]): 2 µg/mL (≈ 5.02 µM); MIC (Acinetobacter baumannii [37]): 2 µg/mL (≈ 5.02 µM); MIC (Acinetobacter baumannii [38]): 0.25 µg/mL (≈ 0.628 µM); MIC (Acinetobacter baumannii [39]): 0.12 µg/mL (≈ 0.301 µM)

Reference: ChEMBL document CHEMBL1255410, “Activity of the investigational fluoroquinolone finafloxacin against ciprofloxacin-sensitive and -resistant Acinetobacter baumannii isolates” (2010)
